We go through 21 compounds from ChEMBL document CHEMBL1121899, “Biological activities of photoaffinity labeling analogues of kinins and their irreversible effects on kinin receptors” (1981).

Test [1] has as its target T1, B1 bradykinin receptor (Homo sapiens) (UniProt P46663).
T1 sequence (whole entry): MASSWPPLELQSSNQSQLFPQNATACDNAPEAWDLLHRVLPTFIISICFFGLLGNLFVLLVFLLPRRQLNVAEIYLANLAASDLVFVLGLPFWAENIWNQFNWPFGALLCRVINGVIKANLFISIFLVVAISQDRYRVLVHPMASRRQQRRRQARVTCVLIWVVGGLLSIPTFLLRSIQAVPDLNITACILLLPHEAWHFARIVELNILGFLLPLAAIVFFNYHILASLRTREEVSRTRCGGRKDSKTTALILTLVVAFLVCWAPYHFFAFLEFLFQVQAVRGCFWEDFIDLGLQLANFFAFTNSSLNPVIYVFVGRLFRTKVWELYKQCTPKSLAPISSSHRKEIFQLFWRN
The experiment in a line: Intrinsic activity was determined. The test is classed as functional. As to conditions: Oryctolagus cuniculus.

Test [2] concerns the target T2, B2 bradykinin receptor (Homo sapiens) (UniProt P30411).
T2 sequence (whole entry): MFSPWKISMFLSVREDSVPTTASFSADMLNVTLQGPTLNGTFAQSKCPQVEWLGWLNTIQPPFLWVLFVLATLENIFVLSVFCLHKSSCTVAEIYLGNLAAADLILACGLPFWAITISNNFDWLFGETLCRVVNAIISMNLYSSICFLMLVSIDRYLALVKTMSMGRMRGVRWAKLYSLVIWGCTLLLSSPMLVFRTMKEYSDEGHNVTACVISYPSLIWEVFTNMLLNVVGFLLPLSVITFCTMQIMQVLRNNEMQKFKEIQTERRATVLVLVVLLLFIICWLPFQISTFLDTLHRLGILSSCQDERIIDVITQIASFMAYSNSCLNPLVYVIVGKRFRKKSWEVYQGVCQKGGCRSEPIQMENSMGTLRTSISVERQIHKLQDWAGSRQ
Nature of the test: Percent agonistic activity in rabbit jugular vein expressing B2 receptor relative to bradykinin. It counts as functional. As to conditions: Oryctolagus cuniculus. A digest of the protocol:
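Isolated rabbit jugular vein strips were equilibrated about 2 h with protease inhibitor SQ 14225 (100 ng/mL) under incandescent light, with no UV. pD₂ was taken as −log of the half-maximal concentration. Relative affinity is given as percent of BK. Specificity was checked by desensitization with BK or an analogue. Antagonists were given as pA₂ from the ID₅₀ that reduces a double agonist dose to a single-dose response.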

Where a SMILES comes first, the peptide text is derived from it.

Compound `CC(C)C[C@H](NC(=O)[C@@H]1CCCN1C(=O)[C@H](CO)NC(=O)[C@H](Cc1ccccc1)NC(=O)CNC(=O)[C@@H]1CCCN1C(=O)[C@@H]1CCCN1C(=O)[C@@H](N)CCCN=C(N)N)C(=O)O` gave an Alpha E in test [1] of 0.
The same measure, in the same setting: the value for `COc1ccc(C[C@H](NC(=O)[C@@H]2CCCN2C(=O)[C@H](CO)NC(=O)[C@H](Cc2ccccc2)NC(=O)CNC(=O)[C@@H]2CCCN2C(=O)[C@@H]2CCCN2C(=O)[C@@H](N)CCCN=C(N)N)C(=O)O)cc1` (H-RPPGFSPY(Me)-OH) was 1.
As for `COc1ccc(C[C@H](NC(=O)[C@@H]2CCCN2C(=O)[C@H](CO)NC(=O)[C@H](Cc2ccccc2)NC(=O)CNC(=O)[C@@H]2CCCN2C(=O)[C@@H]2CCCN2C(=O)[C@@H](N)CCCN=C(N)N)C(=O)N[C@@H](CCCN=C(N)N)C(=O)O)cc1` (H-RPPGFSPY(Me)R-OH), the Alpha E in test [1] was 1. Also, the Relative affinity in test [2] came out at 65%.
`COc1ccc(C[C@H](NC(=O)CNC(=O)[C@@H]2CCCN2C(=O)[C@@H]2CCCN2C(=O)[C@@H](N)CCCN=C(N)N)C(=O)N[C@@H](CO)C(=O)N2CCC[C@H]2C(=O)N[C@@H](Cc2ccccc2)C(=O)O)cc1` (H-RPPGY(Me)SPF-OH): in test [1], the Alpha E worked out at 1.
The compound `COc1ccc(C[C@H](NC(=O)CNC(=O)[C@@H]2CCCN2C(=O)[C@@H]2CCCN2C(=O)[C@@H](N)CCCN=C(N)N)C(=O)N[C@@H](CO)C(=O)N2CCC[C@H]2C(=O)N[C@@H](Cc2ccccc2)C(=O)N[C@@H](CCCN=C(N)N)C(=O)O)cc1` (H-RPPGY(Me)SPFR-OH) returned an Alpha E in test [1] of 1. The compound also yielded a Relative affinity in test [2] of 14%.
On the same counts, the results for `NC(N)=NCCC[C@H](NC(=O)[C@H](CC1CCCCC1)NC(=O)[C@@H]1CCCN1C(=O)[C@H](CO)NC(=O)[C@H](Cc1ccccc1)NC(=O)CNC(=O)[C@@H]1CCCN1C(=O)[C@@H]1CCCN1C(=O)[C@@H](N)CCCN=C(N)N)C(=O)O` (HELM PEPTIDE1{R.P.P.G.F.S.P.[Cha].R}$$$$V2.0) are 1 and 23%.
As to `NC(N)=NCCC[C@H](N)C(=O)N1CCC[C@H]1C(=O)N1CCC[C@H]1C(=O)NCC(=O)N[C@@H](Cc1ccccc1)C(=O)N[C@@H](CO)C(=O)N1CCC[C@H]1C(=O)N[C@@H](CC1CCCCC1)C(=O)O` (HELM PEPTIDE1{R.P.P.G.F.S.P.[Cha]}$$$$V2.0), in test [1], the Alpha E was found to be 0.
In the case of `NC(N)=NCCC[C@H](NC(=O)[C@H](Cc1ccccc1)NC(=O)[C@@H]1CCCN1C(=O)[C@H](CO)NC(=O)[C@H](CC1CCCCC1)NC(=O)CNC(=O)[C@@H]1CCCN1C(=O)[C@@H]1CCCN1C(=O)[C@@H](N)CCCN=C(N)N)C(=O)O` (HELM PEPTIDE1{R.P.P.G.[Cha].S.P.F.R}$$$$V2.0), the Alpha E in test [1] came out at 1. The Relative affinity in test [2] came out at 23%.
Take `NC(N)=NCCC[C@H](N)C(=O)N1CCC[C@H]1C(=O)N1CCC[C@H]1C(=O)NCC(=O)N[C@@H](CC1CCCCC1)C(=O)N[C@@H](CO)C(=O)N1CCC[C@H]1C(=O)N[C@@H](Cc1ccccc1)C(=O)O` (HELM PEPTIDE1{R.P.P.G.[Cha].S.P.F}$$$$V2.0): in test [1], the Alpha E was determined as 1.
For the compound H-RPPGASPF-OH, the Alpha E in test [1] was 1.
For the compound H-RPPGASPFR-OH, the Alpha E in test [1] is 1. The same compound had a Relative affinity in test [2] of 0.1%.
The compound H-RPPGDSPFR-OH registered a Relative affinity in test [2] of 0.08%.
The compound H-RPPGFSPA-OH registered an Alpha E in test [1] of 0.
Take H-RPPGFSPAR-OH: the Alpha E in test [1] came out at 1. In test [2], the Relative affinity came out at 0.01%.
Compound H-RPPGFSPDR-OH showed a Relative affinity in test [2] of 0.04%.
For H-RPPGFSPLR-OH, the Alpha E in test [1] was found to be 1. In addition, in test [2], the Relative affinity worked out at 0.1%.
The compound H-RPPGFSPY-OH displayed an Alpha E in test [1] of 1.
In turn, H-RPPGFSPYR-OH displayed an Alpha E in test [1] of 1. In test [2], this compound displayed a Relative affinity of 3.5%.
In the case of H-RPPGLSPF-OH, the Alpha E in test [1] came out at 1.
H-RPPGLSPFR-OH had an Alpha E in test [1] of 1. In addition, the Relative affinity in test [2] is 8%.
The matching figures for H-RPPGYSPFR-OH: 1 and 0.3%.
